High-throughput results as filed in PubChem BioAssay.
GASC1 inh: inhibitors of GASC-1 (KDM4C) histone demethylase, primary screen, biochemical, single concentration HTS; Lysine-specific demethylase 4C (Homo sapiens), Q9H3R0; GST-KDM4C 2-372, H3K9me3 peptide, LANCE TR-FRET; inhibition, % at 12.5 µM; 96,000 tested, 0.15% active;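 active = mean replicate inhibition above about 25%, with at least 55% of replicates also reaching it, limit read from the data, passing the limit was not always enough; inconclusive = only one of those two conditions met; inactive = neither condition met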
Target sequence (Q9H3R0 2-372 limits assumed): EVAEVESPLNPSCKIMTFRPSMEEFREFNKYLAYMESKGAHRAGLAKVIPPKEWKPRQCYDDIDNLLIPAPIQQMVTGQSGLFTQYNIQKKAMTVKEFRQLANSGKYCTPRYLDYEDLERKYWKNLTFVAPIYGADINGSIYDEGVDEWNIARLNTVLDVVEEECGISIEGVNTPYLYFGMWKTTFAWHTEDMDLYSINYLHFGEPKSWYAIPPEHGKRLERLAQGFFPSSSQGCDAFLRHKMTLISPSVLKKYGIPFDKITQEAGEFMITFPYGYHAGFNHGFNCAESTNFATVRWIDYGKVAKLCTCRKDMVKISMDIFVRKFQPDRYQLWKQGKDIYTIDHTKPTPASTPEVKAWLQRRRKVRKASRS
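reagent = H3K9me3 peptide substrate, Fe(II), 2-oxoglutarate | system = GST-tagged GASC-1 (JMJD2C) catalytic fragment, aa 2-372 | amount = enzyme final amount 10 nM | read-out = Fall in 671/618 emission ratio as inhibition | medium = HEPES buffer, pH 7.5, plus ascorbate | schedule = 30 min reaction, 60 min detection, RT | measured by = LANCE TR-FRET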
Pf Dd2 growth: P. falciparum Dd2 growth inhibitors, primary screen, SYBR Green fluorescence, single dose replicates; 94,000 tested, 2.3% active; activity change, % at 10 µM; 72 h; hits give low values; in the data active = activity change below about -80%; inconclusive = no clear call, values can overlap the other calls
IDH1 mut inh: inhibitors of IDH1 R132H reductase, primary screen, biochemical, plate reader, single point. Isocitrate dehydrogenase [NADP] cytoplasmic (Homo sapiens), O75874. diaphorase/resazurin fluorescence, 60 min. inhibition, % at 10 µM. 70,000 tested, 0.18% active. AID 624101, 2012; in the data active = inhibition above about 34%; inconclusive = no clear call, values can overlap the other calls; inactive = below about 11%;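 note: 0% = DMSO and 100% = no enzyme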
Target sequence (O75874 whole entry R132H): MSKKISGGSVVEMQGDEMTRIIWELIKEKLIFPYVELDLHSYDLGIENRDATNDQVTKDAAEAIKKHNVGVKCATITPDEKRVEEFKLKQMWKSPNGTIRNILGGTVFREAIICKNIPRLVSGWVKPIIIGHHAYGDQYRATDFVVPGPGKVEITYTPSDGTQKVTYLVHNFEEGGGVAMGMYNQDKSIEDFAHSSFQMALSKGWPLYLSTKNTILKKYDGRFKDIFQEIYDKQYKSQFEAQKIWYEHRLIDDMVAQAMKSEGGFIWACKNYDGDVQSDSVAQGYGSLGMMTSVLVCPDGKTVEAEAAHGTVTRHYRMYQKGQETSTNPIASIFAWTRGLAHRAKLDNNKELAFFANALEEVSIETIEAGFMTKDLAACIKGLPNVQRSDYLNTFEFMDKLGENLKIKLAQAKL
T cruzi growth-1: T. cruzi intracellular proliferation inhibitors, primary screen, cell-based, beta-gal Tulahuen parasites, NIH3T3 host, luminescence; T. cruzi beta-gal in NIH3T3, GalScreen luminescence, 90 h; inhibition, % at 8.34 µM; 77,000 tested, 5.9% active; AID 624255, 2012;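 active = mean inhibition above about 93%, with at least 55% of replicates each passing it, limit read from the data, passing the limit was not always enough; inconclusive = only one of those two conditions holds; inactive = neither condition holds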
T cruzi growth-2: T. cruzi intracellular proliferation inhibitors, confirmation, cell-based, NIH3T3 host, beta-gal parasite, luminescence, cherry-pick; T. cruzi beta-gal in NIH3T3, GalScreen luminescence, 90 h; shares compounds with T cruzi growth-1; inhibition, % at 8.35 µM; 5,600 tested, 72% active;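 active = mean replicate inhibition above about 95% and at least 55% of replicates individually reaching it, limit read from the data; inconclusive = only one of the two criteria is met; inactive = neither criterion is met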
T cruzi growth-3: inhibitors of intracellular T. cruzi replication, confirmation, NIH3T3 host cells, beta-gal parasites, cherry-pick, set 2 | shares compounds with T cruzi growth-1 | 5,600 tested, 21% active | inhibition, % at 2.09 µM | T. cruzi beta-gal in NIH3T3, GalScreen luminescence, 90 h;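 active = mean inhibition above about 95%, with at least 55% of replicates also reaching it, limit read from the data; inconclusive = meets just one of the two conditions; inactive = meets neither condition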;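 note: plate controls were neutral control median for no effect and positive control median for full effect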
3T3 cytotox: cytotoxicity in mouse NIH/3T3 fibroblasts, confirmation, cytotoxicity control for T. cruzi proliferation inhibitor project, cell-based, cherry-pick, single point; shares compounds with T cruzi growth-1; NIH/3T3 viability, CellTiter-Glo ATP luminescence, 90 h; cytotoxicity (signal decrease), % at 8.35 µM; 5,600 tested, 14% active;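 active = mean signal decrease across replicates above about 35% based on untreated-well scatter, with enough replicates individually passing, limit read from the data; inconclusive = no rule stated though some were filed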;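 note: 0% = median of neutral control wells and 100% = median of positive control wells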
NIH3T3 tox 2: NIH/3T3 fibroblast cytotoxicity, confirmation, cytotoxicity control, cell-based, cherry-pick, single point, set 2; shares compounds with T cruzi growth-1; NIH/3T3 viability, CellTiter-Glo ATP luminescence, 90 h; inhibition, % at 24.9 µM; 5,600 tested, 56% active; AID 651744, 2012;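 active = mean loss of cell viability signal at or above a set limit, and enough replicates individually reaching it; inconclusive = meets only the mean limit or only the replicate share; inactive = meets neither condition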;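 note: 0% = median of neutral control wells and 100% = median of positive control wells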
* marks the source's active call; other numbers are inactive results; ? = inconclusive; nt = not tested or not shown. Shown are actives, neighbours in structure and some others; about 5.9% of the full set was active somewhere.

SMILES | GASC1 inh | Pf Dd2 growth | IDH1 mut inh | T cruzi growth-1 | T cruzi growth-2 | T cruzi growth-3 | 3T3 cytotox | NIH3T3 tox 2
COCC#Cc1ccc([C@@H]2[C@@H](CO)N3CCCCN(Cc4cncnc4)C[C@@H]23)cc1 | -0.2 | 23.5 | nt | 105.6* | ? | -11.1 | 7.0 | -1.3
Cc1ccc(S(=O)(=O)N(C)C[C@H]2Oc3ncc(C#CCC(C)C)cc3C(=O)N([C@H](C)CO)C[C@@H]2C)cc1 | -3.0 | -29.9 | -3.5 | 109.7* | ? | 51.7 | 4.4 | 33.1*
C[C@@H]1CCCCO[C@@H](CN(C)Cc2ccc(C(=O)O)cc2)[C@H](C)CN([C@H](C)CO)C(=O)c2cc(NC(=O)Nc3ccc(C(F)(F)F)cc3)ccc2O1 | 17.3 | 23.0 | 2.3 | 42.5 | nt | nt | nt | nt
N#C[C@@H]1[C@H](c2ccc(-c3cccnc3)cc2)[C@H](CO)N1C(=O)C1CCC1 | 1.8 | 4.7 | nt | 41.8 | nt | nt | nt | nt
C[C@H](CO)N1C[C@H](C)[C@@H](CN(C)Cc2ccc(C(F)(F)F)cc2)Oc2ccc(NC(=O)Nc3cccc4ccccc34)cc2C1=O | -0.6 | 10.7 | nt | 100.1* | 107.2* | 59.9 | 23.5 | 11.6
O=C(COc1ccccc1C(=O)Nc1cccc(Cl)c1Cl)Nc1ccc(N2CCOCC2)c(Cl)c1 | nt | nt | 0.1 | nt | nt | nt | nt | nt
CN1CCCCN2[C@@H](CO)[C@@H](c3ccc(/C=C/c4ccccc4)cc3)[C@@H]2C1 | -2.0 | -6.5 | nt | 82.4 | nt | nt | nt | nt
C[C@H]1CN([C@@H](C)CO)C(=O)CCCn2cc(nn2)CO[C@H]1CN(C)C(=O)c1ccc(N2CCN(C)CC2)cc1 | 1.4 | -5.8 | 0.8 | ? | 41.5 | -20.0 | -24.8 | -37.6
CCCC#Cc1ccc2c(c1)O[C@H](CN(C)C(=O)Nc1ccc(OC)cc1)[C@@H](C)CN([C@@H](C)CO)S2(=O)=O | 0.2 | -34.5 | -4.2 | 112.6* | 112.3* | 70.8 | 28.2 | -15.2
Cc1ccccc1S(=O)(=O)N1[C@H](C#N)[C@@H](c2ccc(-c3ccc(F)cc3)cc2)[C@@H]1CO | -0.4 | -14.1 | nt | 83.6 | nt | nt | nt | nt
C[C@@H]1CN([C@H](C)CO)C(=O)c2cccc(NC(=O)c3nc4ccccc4s3)c2O[C@H]1CN(C)C(=O)Nc1ccc(C(F)(F)F)cc1 | -1.3 | -86.2* | -0.8 | 93.1* | ? | ? | 18.9 | 49.9*
COc1ccc(NC(=O)Nc2ccc3c(c2)C(=O)N([C@@H](C)CO)C[C@H](C)[C@H](CN(C)Cc2ccccc2)OCCCC[C@H](C)O3)cc1 | -0.4 | -53.0 | nt | 90.1 | nt | nt | nt | nt
CCN1[C@H](C(=O)N(C)C)[C@@H](CO)[C@@H]2Cn3c(ccc(-c4cccc(C(=O)N(C)C)c4)c3=O)[C@@H]21 | -0.2 | nt | nt | 100.4* | 50.8 | 17.8 | 7.6 | -6.0
Cc1ccc(S(=O)(=O)Nc2ccc3c(c2)C(=O)N([C@@H](C)CO)C[C@@H](C)[C@@H](CN(C)Cc2ccccc2)OCCCC[C@@H](C)O3)cc1 | -1.5 | -74.4 | nt | ? | 93.8 | 80.5 | 25.1 | 104.5*
CN(CC(=O)Nc1ccc(F)cc1F)S(=O)(=O)c1ccccc1 | nt | nt | -0.2 | nt | nt | nt | nt | nt
COc1ccc(S(=O)(=O)N(C)C[C@@H]2Oc3cc(C#CC4CC4)ccc3S(=O)(=O)N([C@H](C)CO)C[C@H]2C)cc1 | -0.1 | -71.0 | nt | 105.6* | 103.3* | 66.8 | 37.5* | 47.0*
OC[C@@H]1[C@@H](c2ccc(C#Cc3ccccc3F)cc2)[C@H]2CN(CC3CCOCC3)CCCCN12 | 0.0 | -68.4 | nt | 88.0 | nt | nt | nt | nt
CCc1cnc(N2[C@H](C#N)[C@H](c3ccccc3)[C@H]2CO)s1 | -0.5 | 26.5 | nt | -6.9 | nt | nt | nt | nt
COc1cccc(S(=O)(=O)N[C@H]2CC[C@@H](CCNC(=O)Cc3ccncc3)O[C@H]2CO)c1 | 0.7 | -5.1 | -0.2 | 106.2* | 43.6 | -9.3 | -2.2 | -3.8
C[C@H]1CN([C@@H](C)CO)C(=O)c2cc(NC(=O)Nc3ccc(F)cc3)ccc2O[C@H]1CN(C)Cc1ccc(C(=O)Nc2ccccc2N)cc1 | -3.6 | -71.3 | 0.4 | 50.6 | nt | nt | nt | nt
C[C@H]1CN([C@@H](C)CO)C(=O)c2cccc(NC(=O)Nc3ccc(C(F)(F)F)cc3)c2O[C@@H]1CN(C)S(=O)(=O)c1ccc(F)cc1 | -3.6 | -17.0 | nt | 89.9 | nt | nt | nt | nt
CS(=O)(=O)N1CCCCN2[C@@H](CO)[C@H](c3ccc(C4=CCCC4)cc3)[C@@H]2C1 | -0.5 | 23.9 | nt | ? | 92.4 | 35.1 | 2.5 | 9.1
O=C(CSc1nnc(-c2ccco2)n1-c1ccccc1)c1ccc2c(c1)OCCO2 | nt | nt | 4.1 | nt | nt | nt | nt | nt
Cc1ccc(NC(=O)c2ccc(S(=O)(=O)N3CC(C)CC(C)C3)cc2)c(C(=O)c2ccccc2)c1 (stereo unspecified) | nt | nt | -0.1 | nt | nt | nt | nt | nt
C[C@H]1CCCCO[C@@H](CN(C)Cc2ccccc2)[C@@H](C)CN([C@@H](C)CO)C(=O)c2cc(NS(=O)(=O)c3ccccc3)ccc2O1 | 2.2 | -70.4 | -3.9 | 16.3 | nt | nt | nt | nt
SMILES | GASC1 inh | Pf Dd2 growth | IDH1 mut inh | T cruzi growth-1 | T cruzi growth-2 | T cruzi growth-3 | 3T3 cytotox | NIH3T3 tox 2
COc1ccccc1C#Cc1ccc([C@H]2[C@@H](CO)N3CCCCN(C(=O)C4CCC4)C[C@@H]23)cc1 | -2.3 | 2.7 | nt | 105.6* | 110.9* | ? | 50.0* | 74.1*
COc1ccc(NC(=O)N2CCCCN3[C@H](CO)[C@H](c4ccc(C5=CCCC5)cc4)[C@@H]3C2)cc1 | nt | -17.7 | nt | 117.4* | 95.9* | 106.5* | 0.8 | ?
CCc1cnc(N2[C@H](C#N)[C@@H](c3ccc(C#Cc4ccccc4F)cc3)[C@@H]2CO)s1 | -0.8 | -52.7 | nt | 100.4* | 100.1* | 107.1* | -25.4 | 84.9*
Cc1cc(C(=O)Nc2cccc3c2O[C@H](CN(C)Cc2ccc(C(=O)Nc4ccccc4N)cc2)[C@H](C)CN([C@@H](C)CO)C3=O)n(C)n1 | -1.0 | -82.3* | nt | 92.9* | 91.0 | 65.8 | 46.5* | 90.7*
COc1ccc(CN(C)C[C@@H]2OCCCC[C@H](C)Oc3ccc(NC(=O)Nc4ccccc4)cc3C(=O)N([C@H](C)CO)C[C@@H]2C)cc1 | -1.3 | -23.0 | nt | 113.8* | 88.0 | 109.3* | 42.7* | 107.3*
OC[C@H]1[C@@H](c2ccc(C#Cc3cccnc3)cc2)[C@@H]2CN(Cc3ccccc3F)CCCCN12 | -0.4 | -73.8 | nt | 111.1* | 95.8* | ? | 36.4* | 103.5*
